Like-named read-outs stand apart in the source and are kept apart here.
Tests used:
[1] = biological target: Y435A mutant of Trypanosoma cruzi S-adenosylhomocysteine hydrolase (TcY435A) (Trypanosoma cruzi); experiment: SEC
[2] = biological target: T1, HsY430A mutant of Hs-SAHH (Homo sapiens, UniProt P23526, Y430A); experiment: association kinetics of NAD^+ with apo-enzyme; assay type: binding
T1 sequence (P23526 1-432 Y430A): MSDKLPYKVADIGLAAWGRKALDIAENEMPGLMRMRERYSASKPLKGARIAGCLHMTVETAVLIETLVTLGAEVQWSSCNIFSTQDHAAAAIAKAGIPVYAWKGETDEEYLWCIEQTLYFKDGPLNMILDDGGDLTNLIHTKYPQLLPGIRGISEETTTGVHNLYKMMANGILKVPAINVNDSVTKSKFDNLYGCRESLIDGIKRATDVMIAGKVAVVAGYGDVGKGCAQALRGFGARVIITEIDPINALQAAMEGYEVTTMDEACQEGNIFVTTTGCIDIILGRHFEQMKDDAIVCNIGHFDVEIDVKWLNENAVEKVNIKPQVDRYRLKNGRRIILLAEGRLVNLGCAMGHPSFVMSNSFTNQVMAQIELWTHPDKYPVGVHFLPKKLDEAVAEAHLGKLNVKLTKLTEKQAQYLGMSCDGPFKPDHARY

[3] = biological target: TcY435A mutant of Tc-SAHH; experiment: association kinetics of NAD^+ with apo-enzyme; assay type: binding, Trypanosoma cruzi; details: 23 °C, pH 7.4
[4] = biological target: T1, HsY430A mutant of Hs-SAHH; experiment: dissociation of NAD^+; assay type: binding
[5] = system: TcY435A mutant of Tc-SAHH; experiment: dissociation of NAD^+; assay type: binding, Trypanosoma cruzi
[6] = biological target: T1, HsY430A mutant of Hs-SAHH; experiment: cofactor content of isolated and reconstituted mutant enzyme; assay type: binding
[7] = system: TcK431A mutant of Tc-SAHH; experiment: cofactor content of isolated and reconstituted mutant enzyme; assay type: binding, Trypanosoma cruzi
Procedure, shortened: (§1)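 Apo-enzyme preparation: mutants expressed in E. coli were precipitated three times with 80% (v/v) acid ammonium sulfate plus 2–5 mM DTT (pH 2.92, 3.12, then 7.2). Pellets were redissolved in 50 mM phosphate pH 7.2 with 1 mM EDTA. Apo protein (10 mg/mL) was incubated with 1 mM NAD+ or NADH for 12 h at 4 °C, then purified by Superdex 200 gel filtration.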

[8] = system: TcY435A mutant of Tc-SAHH; experiment: as above; assay type: binding, Trypanosoma cruzi
Procedure, shortened: as §1

[9] = biological target: Hs-SAHH; details: 23 °C, pH 7.4, cited from earlier work
[10] = biological target: Tc-SAHH; details: 23 °C, pH 7.4, cited from earlier work
[11] = system: Hs-SAHH; details: cited from earlier work
[12] = system: Tc-SAHH; details: cited from earlier work
[13] = biological target: K431A mutant of Trypanosoma cruzi S-adenosylhomocysteine hydrolase (TcK431A) (Trypanosoma cruzi); experiment: SEC
[14] = biological target: the molecule itself; experiment: SEC
[15] = binding to non-functional sites of apo-SAHH
[16] = read-out: Kf, binding to fully functional sites of holo-SAHH
[17] = read-out: Ko, binding to fully functional sites of apo-SAHH
[18] = Table 2 (23 °C, pH 7.4), value is 10^6 x koff
[19] = enzyme as isolated from the expression system, HPLC
[20] = enzyme as isolated from the expression system, fluorescence

Question: For “Y435A mutant of Trypanosoma cruzi S-adenosylhomocysteine hydrolase (TcY435A) (enzyme)”, which stoichiometry N [1] is on record?
Answer: 4

Question: With `NC(=O)C1=CN([C@@H]2O[C@H](COP(=O)(O)OP(=O)(O)OC[C@H]3O[C@@H](n4cnc5c(N)ncnc54)[C@H](O)[C@@H]3O)[C@@H](O)[C@H]2O)C=CC1` [NAD^+, β-nicotinamide adenine dinucleotide] as the molecule, how does the “Kd, koff/(ka/Ka)” value ([2]; 23 °C, pH 7.4) read?
Answer: 0.75 ± 0.095 µM

Question: And the Ka ([2]; 23 °C, pH 7.4, binding to non-functional sites of apo-SAHH)?
Answer: 17 ± 2 µM

Question: And the “n (Hill coefficient for Ko)” value ([2]; 23 °C, pH 7.4, fast-binding sites)?
Answer: 0.9 ± 0.1

Question: And the “10^−3kon” value ([2]; 23 °C, pH 7.4, value is 10^−3 x kon)?
Answer: 0.54 ± 0.04 M^−1s^−1

Question: And the “decrease of the on-rate, mutant vs wild type” value ([2]; HsY430A vs Hs-SAHH)?
Answer: 4 fold

Question: What about the Kd ([2]; read-out: Kd, koff/kon, 23 °C, pH 7.4) of the same molecule?
Answer: 0.784 ± 0.064 µM

Question: What about the Kd ([2]; read-out: Kf, 23 °C, pH 7.4, binding to fully functional sites of holo-SAHH) of the same molecule?
Answer: 2 ± 0.3 µM

Question: And the Kd ([2]; read-out: Ko, 23 °C, pH 7.4, binding to fully functional sites of apo-SAHH)?
Answer: 432 ± 93 µM

Question: And the “Kd, koff/(ka/Ka)” value [3]?
Answer: 1000 ± 300 µM

Question: And the kon [3]?
Answer: 18 ± 2 M⁻¹ s⁻¹

Question: And the ka/Ka ([3]; binding and transformation of apo-sites to holo-sites)?
Answer: 29 ± 9 M⁻¹ s⁻¹

Question: What about the Ka [3, 15] of the same molecule?
Answer: 0.39 ± 0.04 mM

Question: What about the ka ([3]; transformation of non-functional apo-sites to functional holo-sites) of the same molecule?
Answer: 11 ± 0.4 s⁻¹

Question: And the Kd ([3]; read-out: Kd, koff/kon)?
Answer: 1600 ± 200 µM

Question: What about the Kd [3, 16] of the same molecule?
Answer: 200 ± 30 µM

Question: And the Kd [3, 17]?
Answer: 2600 ± 1000 µM

Question: What about the koff ([4]; 30 °C, pH 7.4) of the same molecule?
Answer: 4.2 ± 0.1 × 10^−4 s^−1

Question: And the “10^6koff” value [4, 18]?
Answer: 420 ± 10 s^−1

Question: And the koff ([5]; 24 °C, pH 7.4)?
Answer: 2.8 ± 0.2 × 10^−2 s^−1

Question: And the “10^3koff” value ([5]; Table 2 (23 °C, pH 7.4), value is 10^3 x koff)?
Answer: 28 ± 2 s^−1

Question: What about the “active-site occupancy by NAD^+” value [6, 19] of the same molecule?
Answer: 30 ± 5%

Question: And the “occupancy after reconstitution of apo-enzyme with NAD^+” value ([7]; attempted reconstitution)?
Answer: no detectable occupancy

Question: What about the “occupancy after reconstitution of apo-enzyme with NAD^+” value ([8]; attempted reconstitution) of the same molecule?
Answer: no detectable occupancy

Question: What about the “active-site occupancy by NAD^+” value [8, 19] of the same molecule?
Answer: 18 ± 1%

Question: And the Ka [9, 15]?
Answer: 19 ± 8 µM

Question: And the “Kd, koff/(ka/Ka)” value [9]?
Answer: 0.007 ± 0.003 µM

Question: And the “10^−3kon” value ([9]; value is 10^−3 x kon)?
Answer: 1.9 ± 0.04 M^−1s^−1

Question: And the Kd ([9]; read-out: Kd, koff/kon)?
Answer: 0.01 ± 0.002 µM

Question: What about the Kd [9, 16] of the same molecule?
Answer: 1.4 ± 0.3 µM

Question: What about the Kd [9, 17] of the same molecule?
Answer: 33 ± 4 µM

Question: What about the Ka [10, 15] of the same molecule?
Answer: 3.8 ± 0.6 µM

Question: What about the “Kd, koff/(ka/Ka)” value [10] of the same molecule?
Answer: 0.069 ± 0.018 µM

Question: What about the “10^−3kon” value ([10]; value is 10^−3 x kon) of the same molecule?
Answer: 0.68 ± 0.02 M^−1s^−1

Question: What about the Kd ([10]; read-out: Kd, koff/kon) of the same molecule?
Answer: 0.161 ± 0.03 µM

Question: And the Kd [10, 16]?
Answer: 1.8 ± 0.4 µM

Question: And the Kd [10, 17]?
Answer: 38 ± 9 µM

Question: And the koff ([11]; 30 °C, pH 7.4, wild-type enzyme)?
Answer: 1.9 ± 0.3 × 10^−5 s^−1

Question: What about the “10^6koff” value [11, 18] of the same molecule?
Answer: 19 ± 3 s^−1

Question: What about the koff ([12]; 24 °C, pH 7.4, wild-type enzyme) of the same molecule?
Answer: 1.1 ± 0.2 × 10^−4 s^−1

Question: What about the “10^6koff” value [12, 18] of the same molecule?
Answer: 110 ± 20 s^−1

Question: Which stoichiometry N [13] does the source give for “K431A mutant of Trypanosoma cruzi S-adenosylhomocysteine hydrolase (TcK431A) (enzyme)” here?
Answer: 4

Question: What does the source list for `NC(=O)C1=CN([C@@H]2O[C@H](COP(=O)(O)OP(=O)(O)OC[C@H]3O[C@@H](n4cnc5c(N)ncnc54)[C@H](O)[C@@H]3O)[C@@H](O)[C@H]2O)C=CC1` [NADH, β-nicotinamide adenine dinucleotide, reduced form]?
Answer: occupancy after reconstitution of apo-enzyme with NADH ([6]; 1 mM NADH, 12 h, 4 °C, fluorescence): 94 ± 1%; active-site occupancy by NADH [6, 20]: 86 ± 5%; occupancy after reconstitution of apo-enzyme with NADH ([7]; attempted reconstitution): no detectable occupancy; active-site occupancy by NADH [7, 20]: 1.30 ± 0.03%; occupancy after reconstitution of apo-enzyme with NADH ([8]; attempted reconstitution): no detectable occupancy; active-site occupancy by NADH [8, 20]: 90 ± 1%

B1: Y430A mutant of human S-adenosylhomocysteine hydrolase (HsY430A) (enzyme)
chain: MSDKLPYKVADIGLAAWGRKALDIAENEMPGLMRMRERYSASKPLKGARIAGCLHMTVETAVLIETLVTLGAEVQWSSCNIFSTQDHAAAAIAKAGIPVYAWKGETDEEYLWCIEQTLYFKDGPLNMILDDGGDLTNLIHTKYPQLLPGIRGISEETTTGVHNLYKMMANGILKVPAINVNDSVTKSKFDNLYGCRESLIDGIKRATDVMIAGKVAVVAGYGDVGKGCAQALRGFGARVIITEIDPINALQAAMEGYEVTTMDEACQEGNIFVTTTGCIDIILGRHFEQMKDDAIVCNIGHFDVEIDVKWLNENAVEKVNIKPQVDRYRLKNGRRIILLAEGRLVNLGCAMGHPSFVMSNSFTNQVMAQIELWTHPDKYPVGVHFLPKKLDEAVAEAHLGKLNVKLTKLTEKQAQYLGMSCDGPFKPDHARY
Question: With B1 as the molecule, how does the “stoichiometry N” value [14] read?
Answer: 4
